Assay results: ChEMBL document CHEMBL1641438, “In vitro efficacy of 7-benzylamino-1-isoquinolinamines against Plasmodium falciparum related to the efficacy of chalcones” (Bioorg Med Chem Lett, 2011)
Calls of active or inactive are those of the source. The rule behind the calls is not given here.

How the values were obtained:
Plasmodium falciparum [1] = assay: Antimalarial activity against mefloquine-resistant, chloroquine-sensitive Plasmodium falciparum D6 assessed as inhibition of [3H]hypoxanthine uptake; type: functional, organism-based
Plasmodium falciparum [2] = assay: Antimalarial activity against chloroquine-resistant, mefloquine-sensitive Plasmodium falciparum W2 assessed as inhibition of [3H]hypoxanthine uptake; type: functional, organism-based
Plasmodium falciparum [3] = assay: Resistance index, ratio of IC50 for Plasmodium falciparum multidrug-resistant TM91C235 to IC50 for mefloquine-resistant, chloroquine-sensitive Plasmodium falciparum D6; type: functional
Plasmodium falciparum [4] = assay: Resistance index, ratio of IC50 for chloroquine-resistant, mefloquine-sensitive Plasmodium falciparum W2 to IC50 for mefloquine-resistant, chloroquine-sensitive Plasmodium falciparum D6; type: functional
Plasmodium falciparum [5] = assay: Antimalarial activity against multidrug-resistant Plasmodium falciparum TM91C235 assessed as inhibition of [3H]hypoxanthine uptake; type: functional, organism-based
Plasmodium falciparum [6] = assay: Antimalarial activity against mefloquine-resistant, chloroquine-sensitive Plasmodium falciparum D6 assessed as inhibition of [3H]hypoxanthine uptake in presence of 1 mM folinic acid; type: functional, organism-based
Method in brief: (§1)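 Folinic acid reversal assay, adapted from a folic acid reversal method and run in normal plasma, to rule out DHFR inhibition. Parasite growth inhibition (IC50) is measured with 1 mM folinic acid present and compared with the IC50 obtained without folinic acid.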

Plasmodium falciparum [7] = assay: Antimalarial activity against multidrug-resistant Plasmodium falciparum TM91C235 assessed as inhibition of [3H]hypoxanthine uptake in presence of 1 mM folinic acid; type: functional, organism-based; method in brief: as §1

Cl.Cl.Nc1nccc2ccc(NCc3cccc(C(F)(F)F)c3)cc12
IC50 (Plasmodium falciparum [1]): 50.1 nM
IC50 (Plasmodium falciparum [2]): 260 nM
Ratio IC50 (Plasmodium falciparum [3]): 1.44
Ratio IC50 (Plasmodium falciparum [4]): 5.2
IC50 (Plasmodium falciparum [5]): 71.9 nM

Cl.Cl.Cl.Cl.Nc1nccc2ccc(NCc3ccc(Cl)c(Cl)c3)cc12
IC50 (Plasmodium falciparum [1]): 69.1 nM
IC50 (Plasmodium falciparum [2]): 455 nM
Ratio IC50 (Plasmodium falciparum [3]): 1.6
Ratio IC50 (Plasmodium falciparum [4]): 6.58
IC50 (Plasmodium falciparum [5]): 111 nM

CCc1nc(N)nc(N)c1-c1ccc(Cl)cc1
Activity (Plasmodium falciparum [6]): inactive
Activity (Plasmodium falciparum [7]): inactive

Cl.Cl.Cl.Nc1nccc2ccc(NCc3cccc(Cl)c3)cc12
IC50 (Plasmodium falciparum [1]): 64.8 nM
IC50 (Plasmodium falciparum [2]): 359 nM
Ratio IC50 (Plasmodium falciparum [3]): 2.44
Activity (Plasmodium falciparum [6]): Active
Activity (Plasmodium falciparum [7]): Active
Ratio IC50 (Plasmodium falciparum [4]): 5.55
IC50 (Plasmodium falciparum [5]): 158 nM

OC(c1cc(C(F)(F)F)nc2c(C(F)(F)F)cccc12)C1CCCCN1 (configuration not stated) [MEFLOQUINE]
IC50 (Plasmodium falciparum [1]): 20.1 nM
Ratio IC50 (Plasmodium falciparum [3]): 1.85
Ratio IC50 (Plasmodium falciparum [4]): 0.289
IC50 (Plasmodium falciparum [5]): 37.4 nM

Cl.Cl.Nc1nccc2ccc(NCc3ccccc3)cc12
IC50 (Plasmodium falciparum [1]): 212 nM
IC50 (Plasmodium falciparum [2]): 1400 nM
Ratio IC50 (Plasmodium falciparum [3]): 2.29
Ratio IC50 (Plasmodium falciparum [4]): 6.59
IC50 (Plasmodium falciparum [5]): 486 nM

Nc1nc(N)c2cc(NCc3cccc(Br)c3)ccc2n1
IC50 (Plasmodium falciparum [1]): < 0.142 nM
IC50 (Plasmodium falciparum [2]): 2.08 nM
Ratio IC50 (Plasmodium falciparum [3]): 147
Ratio IC50 (Plasmodium falciparum [4]): 14.6
IC50 (Plasmodium falciparum [5]): 20.8 nM

CCN(CC)CCCC(C)Nc1ccnc2cc(Cl)ccc12 (configuration not stated)
Activity (Plasmodium falciparum [6]): Active
Activity (Plasmodium falciparum [7]): Active

Cl.Cl.Cl.Nc1nccc2ccc(NCc3ccc(Cl)cc3)cc12
IC50 (Plasmodium falciparum [1]): 73.6 nM
IC50 (Plasmodium falciparum [2]): 417 nM
Ratio IC50 (Plasmodium falciparum [3]): 2.78
Activity (Plasmodium falciparum [6]): Active
Activity (Plasmodium falciparum [7]): Active
Ratio IC50 (Plasmodium falciparum [4]): 5.67
IC50 (Plasmodium falciparum [5]): 205 nM

Cl.Cl.Nc1nccc2ccc(NCc3cccc(Br)c3)cc12
IC50 (Plasmodium falciparum [1]): 103 nM
IC50 (Plasmodium falciparum [2]): 421 nM
Ratio IC50 (Plasmodium falciparum [3]): 1.38
Ratio IC50 (Plasmodium falciparum [4]): 4.09
IC50 (Plasmodium falciparum [5]): 142 nM
